In ChEMBL document CHEMBL1149065, “Synthesis and structure-activity relationships of cytotoxic 7-hydroxy sterols” (J Nat Prod, 1994):

Tests used:
[1] = tested on: Saccharomyces cerevisiae; assay: Antifungal activity against Saccharomyces cerevisiae RS 322YK (rad 52Y) assessed as DNA damaging activity; type: functional, organism-based
How it was run: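 Growth inhibition of the rad 52 mutant strain RS322YK of *Saccharomyces cerevisiae*, measured as a zone of inhibition. Activity is reported as IC₁₂, the concentration giving a 12 mm diameter inhibition zone, in µg/ml. Sterols were also tested against the wild-type RAD⁺ strain.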

[2] = tested on: Vero; assay: Cytotoxicity against african green monkey Vero cells; type: cell-based; details: Chlorocebus sabaeus

Compound	IC12 [1] [µg/mL]	IC50 [2] [µM]
C=C(CC[C@@H](C)[C@H]1CC[C@H]2[C@@H]3CC=C4C[C@@H](O)CC[C@]4(C)[C@H]3CC[C@]12C)C(C)C	> 8000	
CC(C)C(=O)CC[C@@H](C)[C@H]1CC[C@H]2[C@@H]3[C@@H](O)C=C4C[C@@H](O)CC[C@]4(C)[C@H]3CC[C@]12C	> 500	21
CC(C)C(=O)CC[C@@H](C)[C@H]1CC[C@H]2[C@@H]3[C@H](O)C=C4C[C@@H](O)CC[C@]4(C)[C@H]3CC[C@]12C	14	9.9
CC(C)[C@@]1(CC[C@@H](C)[C@H]2CC[C@H]3[C@@H]4[C@H](O)C=C5C[C@@H](O)CC[C@]5(C)[C@H]4CC[C@]23C)CO1	0.2	> 100
CC(C)[C@@]1(CC[C@@H](C)[C@H]2CC[C@H]3[C@@H]4CC=C5C[C@@H](O)CC[C@]5(C)[C@H]4CC[C@]23C)CO1	> 8000	
CC(C)C(=O)CC[C@@H](C)[C@H]1CC[C@H]2[C@@H]3CC=C4C[C@@H](O)CC[C@]4(C)[C@H]3CC[C@]12C	> 8000	
C=C(CC[C@@H](C)[C@H]1CC[C@H]2[C@@H]3[C@H](O)C=C4C[C@@H](O)CC[C@]4(C)[C@H]3CC[C@]12C)C(C)C	7	58
CC(C)[C@@]1(CC[C@@H](C)[C@H]2CC[C@H]3[C@@H]4[C@@H](O)C=C5C[C@@H](O)CC[C@]5(C)[C@H]4CC[C@]23C)CO1	> 8000	16
C=C(CC[C@@H](C)[C@H]1CC[C@H]2[C@@H]3[C@@H](O)C=C4C[C@@H](O)CC[C@]4(C)[C@H]3CC[C@]12C)C(C)C	> 8000	31
